Key:
[1] = test system: BXPC-3; assay: Growth inhibition of human BxPC3 cells after 48 hrs by SRB assay; format: functional; conditions: BXPC-3, 48 h
Procedure, shortened: (§1)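 Cells grown in RPMI 1640 with 5% heat-inactivated FCS, 2 mM L-glutamine and antibiotics, 37 °C, 5% CO2. Seeded at 3500–30000 cells/well and left 24 h before dosing. DMSO solutions added at 10-fold dilutions from 100 to 0.01 μM for 48 h. Cells TCA-fixed and SRB-stained, absorbance read at 540 nm; GI50 derived against the time-zero plate.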

[2] = test system: OVCAR-5; assay: Growth inhibition of human OVCAR5 cells after 48 hrs by SRB assay; format: functional; conditions: OVCAR-5, 48 h; for CC50: read-out: LC50 (the source's name); procedure, shortened: as §1
[3] = test system: MCF7; assay: Growth inhibition of human MCF7 cells after 48 hrs by SRB assay; format: functional; conditions: MCF7, 48 h; for CC50: read-out: LC50 (the source's name); procedure, shortened: as §1
[4] = (§2) Growth inhibition of human HUVEC cells after 48 hrs by SRB assay; format: cell-based; conditions: HUVEC cells; procedure, shortened: as §1
[5] = test system: HUVEC; assay: as §2; format: cell-based; conditions: huvec, 48 h; procedure, shortened: as §1
[6] = target: Sigma non-opioid intracellular receptor 1 (Homo sapiens, UniProt Q99720); assay: Displacement of [3H]-(+)-pentazocine from sigma 1 receptor in human Jurkat cell membrane; format: cell membranes
Procedure, shortened: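 Jurkat cell membranes incubated with 8 nM [3H](+)-pentazocine and a range of test concentrations for 2 h at 22 °C in Tris-HCl buffer, pH 7.4. Nonspecific binding defined with 10 μM haloperidol. Run in triplicate.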

[7] = test system: HCT-15; assay: Growth inhibition of human HCT15 cells after 48 hrs by SRB assay; format: functional; conditions: HCT-15, 48 h; for CC50: read-out: LC50 (the source's name); procedure, shortened: as §1
[8] = test system: MIA PaCa-2; assay: Growth inhibition of human MIAPaCa2 cells after 48 hrs by SRB assay; format: functional; conditions: MIA PaCa-2, 48 h; for CC50: read-out: LC50 (the source's name); procedure, shortened: as §1
[9] = test system: DU-145; assay: Growth inhibition of human DU145 cells after 48 hrs by SRB assay; format: functional; conditions: DU-145, 48 h; for CC50: read-out: LC50 (the source's name); procedure, shortened: as §1
[10] = test system: HL-60(TB); assay: Growth inhibition of human HL-60(TB) cells after 48 hrs by SRB assay; format: functional; conditions: HL-60, 48 h
Procedure, shortened: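 Cells kept in RPMI 1640 with 5% FCS at 37 °C, 5% CO2, and seeded 24 h before dosing. Compound given from DMSO at 10-fold dilutions, 100 to 0.01 μM, for 48 h. Cells fixed with TCA, stained with SRB, absorbance read at 540 nm. GI50 taken from a time-zero plate.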

[11] = test system: PC-3; assay: Growth inhibition of human PC3 cells after 48 hrs by SRB assay; format: functional; conditions: PC-3, 48 h; for CC50: read-out: LC50 (the source's name); procedure, shortened: as §1
[12] = (§3) Growth inhibition of human NHDF cells after 48 hrs by SRB assay; format: cell-based; conditions: NHDF cells; procedure, shortened: as §1
[13] = test system: NHDF; assay: as §3; format: cell-based; conditions: nhdf, 48 h; procedure, shortened: as §1
[14] = Growth inhibition of human MSC cells after 48 hrs by SRB assay; format: cell-based; procedure, shortened: as §1
[15] = Displacement of [3H]1,3-di-otolylguanidine from sigma 2 receptor in rat cerebral cortex membranes; format: cell membranes, Membrane
Procedure, shortened: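 Rat cerebral cortex membranes incubated with 5 nM [3H]DTG plus 300 nM (+)-pentazocine to mask σ1 sites, together with a range of test concentrations, 2 h at 22 °C in Tris-HCl, pH 7.4. Nonspecific binding defined with 10 μM haloperidol.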

[16] = test system: SK-HEP1; assay: Growth inhibition of human SKHEP1 cells after 48 hrs by SRB assay; format: functional; conditions: SK-HEP1, 48 h; for CC50: read-out: LC50 (the source's name); procedure, shortened: as §1
[17] = test system: U-251; assay: Growth inhibition of human U251 cells after 48 hrs by SRB assay; format: functional; conditions: U-251, 48 h; for CC50: read-out: LC50 (the source's name); procedure, shortened: as §1
[18] = test system: IGROV-1; assay: Growth inhibition of human IGROV1 cells after 48 hrs by SRB assay; format: functional; conditions: IGROV-1, 48 h; procedure, shortened: as §1
[19] = Displacement of [3H]batrachotoxin benzoate from Na+ channel after 60 mins by liquid scintillation counting
Procedure, shortened: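 Na+ channel site 2 binding: vesicle preparation (150−500 μg protein) incubated 60 min with 20−25 nM [3H]BTX-B and 50 μg Leiurius quinquestriatus venom. Buffer was 130 mM choline chloride, 50 mM HEPES/Tris pH 7.4, glucose, MgSO4, KCl, BSA. Filtered on GF/C with cold washes; scintillation counting. Nonspecific binding defined with 250 μM veratridine.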

[20] = test system: HCT-116; assay: Growth inhibition of human HCT116 cells after 48 hrs by SRB assay; format: functional; conditions: HCT-116, 48 h; for CC50: read-out: LC50 (the source's name); procedure, shortened: as §1
[21] = read-out: LC50 (the source's name)

Sequence of Sigma non-opioid intracellular receptor 1 (Q99720 whole entry): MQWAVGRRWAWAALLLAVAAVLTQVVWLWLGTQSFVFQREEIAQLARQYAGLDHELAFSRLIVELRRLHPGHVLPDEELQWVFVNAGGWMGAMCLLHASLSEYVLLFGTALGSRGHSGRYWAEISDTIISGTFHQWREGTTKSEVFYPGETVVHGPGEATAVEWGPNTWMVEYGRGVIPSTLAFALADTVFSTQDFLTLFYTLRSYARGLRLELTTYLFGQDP

Row | Structure (SMILES) | GI50 [1] | LC50 [1] | TGI [1] | GI50 [3] | TGI [3] | CC50 [3] | GI50 at 48 h [4] | LC50 [5] | TGI [5] | IC50 [6] | GI50 [7] | TGI [7] | CC50 [7] | GI50 [11] | GI50 at 48 h [12] | LC50 [13] | TGI [13] | GI50 [17] | TGI [17] | CC50 [17] | also measured
1 | CN1CCN(Cc2ccc(C(c3ccccc3)C34CC5CC(CC(C5)C3)C4)cc2)CC1 (stereo not drawn) | 4.83 µM | 0.00913 µM | 6.98 µM | 2.25 µM | 5.29 µM | 0.00833 µM | 4.12 µM | 100 µM | 7.3 µM | 0.0052 µM | 3.5 µM | 6.3 µM | 0.0091 µM | 3.55 µM | 5.12 µM | 100 µM | 10.4 µM | 3.62 µM | 6.55 µM | 0.00947 µM | GI50 [2]: 5.31 µM; TGI [2]: 19.7 µM; CC50 [2]: 0.0577 µM; GI50 [8]: 3.61 µM; TGI [8]: 6.34 µM; CC50 [8]: 0.00906 µM; GI50 [9]: 3.01 µM; TGI [9]: 6.41 µM; CC50 [9]: 0.00908 µM; GI50 [10]: 0.00463 µM; TGI [10]: 0.00914 µM; CC50 [10, 21]: 0.1 µM; TGI [11]: 6.25 µM; CC50 [11]: 0.0685 µM; TGI [14]: 4.44 µM; IC50 [15]: 0.11 µM; GI50 [16]: 3.35 µM; TGI [16]: 5.97 µM; CC50 [16]: 0.00859 µM
2 | CN1CCN(CCc2ccc(C(c3ccccc3)C34CC5CC(CC(C5)C3)C4)cc2)CC1 (stereo not drawn) | 5.76 µM | 0.1 µM | 19.9 µM | 2.77 µM | 5.7 µM | 0.0086 µM | 3.32 µM | 9.6 µM | 6.46 µM | 0.0029 µM | 4.64 µM | 8.26 µM | 0.1 µM | 4.57 µM | 4.18 µM | 100 µM | 8.07 µM | 3.37 µM | 6.09 µM | 0.00881 µM | GI50 [18]: 4.29 µM; TGI [18]: 8.93 µM; CC50 [18, 21]: 0.0136 µM; GI50 [2]: 17.4 µM; TGI [2]: 29.3 µM; CC50 [2]: 0.0624 µM; GI50 [8]: 7.5 µM; TGI [8]: 36 µM; CC50 [8]: 0.0762 µM; TGI [11]: 9 µM; CC50 [11]: 0.0135 µM; TGI [14]: 6.39 µM; IC50 [15]: 0.0801 µM; GI50 [16]: 3.69 µM; TGI [16]: 6.36 µM; CC50 [16]: 0.00902 µM
3 | c1ccc(C(c2ccc(CCCN3CCCCC3)cc2)C23CC4CC(CC(C4)C2)C3)cc1 (stereo not drawn) | 3.78 µM | 0.00917 µM | 6.47 µM | 2.41 µM | 6.07 µM | 0.00963 µM | 3.27 µM | 9.18 µM | 6.23 µM | 0.0123 µM | 3.89 µM | 6.78 µM | 0.00968 µM | 3.92 µM | 2.83 µM | 9.47 µM | 6.15 µM | 4.61 µM | 7.19 µM | 0.00977 µM | IC50 [19]: > 0.1 µM; GI50 [9]: 5.18 µM; TGI [9]: 8.17 µM; CC50 [9]: 0.0112 µM; GI50 [20]: 3.37 µM; TGI [20]: 5.99 µM; CC50 [20]: 0.00861 µM; TGI [11]: 7.32 µM; CC50 [11]: 0.0107 µM; TGI [14]: 1.93 µM; IC50 [15]: 0.013 µM; GI50 [16]: 3.25 µM; TGI [16]: 5.97 µM; CC50 [16]: 0.00868 µM
4 | c1ccc(CN2CCN(CCCc3ccc(C(c4ccccc4)C45CC6CC(CC(C6)C4)C5)cc3)CC2)cc1 (stereo not drawn) | 36.8 µM | 0.1 µM | 100 µM | 6.76 µM | 61.7 µM | 0.1 µM |  |  |  | 0.0361 µM |  |  |  |  | 39.5 µM | 100 µM | 100 µM | 36.4 µM | 79.1 µM | 0.1 µM | IC50 [19]: 0.0115 µM; GI50 [20]: 7.72 µM; TGI [20]: 39.7 µM; CC50 [20]: 0.0829 µM; IC50 [15]: 0.0283 µM
5 | CCN1CCN(CCCc2ccc(C(c3ccccc3)C34CC5CC(CC(C5)C3)C4)cc2)CC1 (stereo not drawn) | 5.3 µM | 0.1 µM | 10.6 µM | 3.05 µM | 5.87 µM | 0.00861 µM | 4.07 µM | 9.4 µM | 6.73 µM |  | 4.09 µM | 7.64 µM | 0.0473 µM | 4.79 µM | 5.04 µM | 100 µM | 36.6 µM | 4.29 µM | 6.69 µM | 0.00909 µM | GI50 [9]: 5.33 µM; TGI [9]: 8.5 µM; CC50 [9]: 0.0117 µM; GI50 [20]: 3.29 µM; TGI [20]: 5.9 µM; CC50 [20]: 0.00852 µM; TGI [11]: 7.84 µM; CC50 [11]: 0.0109 µM; TGI [14]: 8.69 µM; GI50 [16]: 3.41 µM; TGI [16]: 6.01 µM; CC50 [16]: 0.00861 µM

Reference: ChEMBL document CHEMBL2202989, “New adamantane phenylalkylamines with σ-receptor binding affinity and anticancer activity, associated with putative antagonism of neuropathic pain” (J Med Chem, 2012)
